# Compound activity from PubChem.
# The list is not random: actives were taken first. Their share in the collection is about 2.6%.
# AHR activator = AHR activators, primary screen, cell-based, luminescence, luciferase reporter, human | Aryl hydrocarbon receptor (Homo sapiens), P35869 | AHR-responsive luciferase reporter cells | activation, % at 5 µM | 320,000 tested, 2.5% active | AID 2796, 2010; in the data active means activation above about 47%;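 further: 0% = vehicle wells and 100% = reference agonist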
# Target sequence (P35869 whole entry, looked up): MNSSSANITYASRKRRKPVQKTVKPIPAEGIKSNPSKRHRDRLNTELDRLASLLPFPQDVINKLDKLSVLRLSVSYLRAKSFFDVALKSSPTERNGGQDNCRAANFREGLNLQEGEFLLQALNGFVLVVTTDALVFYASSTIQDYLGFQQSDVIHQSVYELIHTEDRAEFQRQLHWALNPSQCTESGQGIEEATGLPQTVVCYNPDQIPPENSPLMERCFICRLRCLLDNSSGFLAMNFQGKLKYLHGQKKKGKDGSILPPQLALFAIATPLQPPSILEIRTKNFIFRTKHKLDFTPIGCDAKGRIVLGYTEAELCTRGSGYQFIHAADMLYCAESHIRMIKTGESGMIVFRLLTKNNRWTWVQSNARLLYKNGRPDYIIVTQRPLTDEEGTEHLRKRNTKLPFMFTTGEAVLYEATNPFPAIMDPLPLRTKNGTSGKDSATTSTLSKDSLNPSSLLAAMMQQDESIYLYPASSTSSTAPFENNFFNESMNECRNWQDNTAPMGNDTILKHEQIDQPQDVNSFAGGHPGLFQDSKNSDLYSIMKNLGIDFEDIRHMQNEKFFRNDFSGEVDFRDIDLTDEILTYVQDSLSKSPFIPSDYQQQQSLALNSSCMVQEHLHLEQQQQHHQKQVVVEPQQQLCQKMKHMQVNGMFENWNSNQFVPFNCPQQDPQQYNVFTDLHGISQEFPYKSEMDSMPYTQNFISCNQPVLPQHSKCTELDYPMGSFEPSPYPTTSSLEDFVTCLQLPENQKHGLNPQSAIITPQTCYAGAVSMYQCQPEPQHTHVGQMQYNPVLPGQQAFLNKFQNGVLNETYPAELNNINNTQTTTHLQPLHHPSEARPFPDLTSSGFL
# PolyA inh = polyadenylation inhibitors in yeast reporter cells, primary screen, luminescence, S. cerevisiae | S. cerevisiae SKY197-pL101 polyadenylation reporter, beta-gal luminescence; efflux-impaired pdr1/pdr3 knockout yeast; score 100 = 6 SD above DMSO | activity score, % at 12 µM | 300,000 tested, 0.02% active | AID 1875, 2009;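 active means lowest replicate activity score at least 50, where 100 means six control SD above control mean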;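 further: yeast exposed to compound for 9 h at 30 °C; higher score means more reporter readthrough which indicates perturbed polyadenylation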
# proCasp3 act = activators of human procaspase-3 D3A mutant, primary screen, biochemical, absorbance, PC-3 D3A mutant, single concentration; activation, % at 8.5 µM; 330,000 tested, 0.11% active; AID 463141, 2010; Caspase-3 (Homo sapiens), P42574; recombinant procaspase-3 D3A, Ac-DEVD-pNA absorbance 405 nm;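 active means activation above the mean of all tested compounds plus 3 SD, cut at about 21% in these data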;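 further: 0% = DMSO alone and 100% = DMSO wells spiked with extra 5 µM PC-3 D3A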
#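 System: Procaspase-3 D3A mutant. Medium: Zinc-free 300 mM NaCl, 50 mM HEPES, 0.01% Triton X-100. Schedule: 1 h preincubation plus 2 h reaction at 25 °C. Measured by: 405 nm absorbance of p-nitroaniline, reads at 0 and 120 min. Read-out: percent activation relative to control range.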
# procasp7 counter = procaspase-7 activators, primary screen, counter-screen for procaspase-3 activator project, biochemical, absorbance, HTS, human; Caspase-7 (Homo sapiens), P55210; recombinant procaspase-7, Ac-DEVD-pNA absorbance 405 nm; D23A/D198A/D206A triple mutant, cannot self-cleave; scale: DMSO 0, 5 µM enzyme 100; activation, % at 8.5 µM; 330,000 tested, 0.093% active;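 active means percent activation above the screen-wide mean plus 3 SD, cut at about 25% in these data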
#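 Test system: Procaspase-7 triple mutant (PC-7 D3A). Also added: Ac-DEVD-pNA substrate, 400 µM as added. Schedule: 1 h enzyme–compound preincubation and 2 h substrate reaction, both 25 °C. Signal: p-Nitroaniline absorbance at 405 nm, read at 0 and 120 min. Control set: low DMSO alone, high DMSO plus 5 µM PC-7.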
# PC3 D3A act = procaspase-3 activators, counter-screen for dual procaspase-3/7 activator project, biochemical, absorbance, PC-3 D3A mutant, human. shares compounds with procasp7 counter. recombinant PC-3 D3A, Ac-DEVD-pNA absorbance 405 nm; aspartates 9, 28, 175 changed to alanine; 100% = enzyme control. activation, % at 8.5 µM. 290 tested, under 10 active;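 active means mean percent activation across triplicates above a set limit taken from the earlier primary procaspase-3 screen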;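 further: 0% = DMSO wells and 100% = DMSO wells with 5 µM added PC-3 D3A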
# PC7 dual conf = activation of procaspase-7 enzyme – biochemical, absorbance, human, dual procaspase-3/-7 activator project, confirmation; shares compounds with procasp7 counter; recombinant procaspase-7, Ac-DEVD-pNA absorbance 405 nm; D23A/D198A/D206A mutant that cannot self-cleave; activation, % at 8.5 µM; 290 tested, under 10 active; AID 493115, 2011;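 active means mean activation above a set limit carried over from the earlier primary screen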;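 further: 0% = DMSO only and 100% = DMSO with added 5 µM PC-7 enzyme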
# Starred values were filed as active, the others as inactive; x = no result given.
SMILES,AHR activator,PolyA inh,proCasp3 act,procasp7 counter,PC3 D3A act,PC7 dual conf
COc1ccc(-c2noc(-c3ccccc3-c3ccccc3)n2)cc1,-6,-23,1,16,x,x
CCOC(=O)Cc1nc2ccccc2[nH]1,1,-15,21,79*,3,-1
Cn1c(=O)cc(Nc2ccccc2)[nH]c1=O,2,-8,0,5,x,x
Cc1ccc(C(=O)N/N=C/C2=Cc3ccccc3OC2C)cc1 (stereo not given),8,16,-1,34*,0,1
COc1cccc(C=NCC(C)N=Cc2cccc(OC)c2O)c1O (stereo not given),1,-24,7,82*,-1,-1
COc1cc2c(cc1OC)C1(C)N(CC2)C(C(C)=O)=NN1c1ccc(Cl)cc1 (stereo not given),2,6,28*,37*,-28,-36
CC(C)(C)c1cc(CCC(=O)NCc2ccncc2)cc(C(C)(C)C)c1O,0,-11,2,-2,x,x
COC(=O)Nc1nnc(-c2ccncc2)s1,14,15,5,-1,x,x
CCOc1ccc(C(C(=O)NC2CCCC2)N(CCCO)C(=O)c2ccc(-c3ccccc3)[nH]2)cc1 (stereo not given),6,-4,1,-1,x,x
COc1ccccc1N(C(=O)c1snc(C(N)=O)c1N)C(C(=O)NC1CCCCC1)c1cccc(OC)c1OC (stereo not given),-1,3,14,37*,-21,-18
Fc1cccc(-c2cc3nc(-c4ccccc4)cc(N4CCC5(CC4)OCCO5)n3n2)c1,8,3,22*,30*,-26,-28
Cc1ccc2c(n1)sc1c(-c3ccccc3)c(C#N)c(N)nc12,24,-12,79*,44*,-30,-36
O=C(CSCc1ccccc1)N1CCN(S(=O)(=O)c2cccc(F)c2)CC1,-2,-4,-6,13,x,x
COc1ccc2c(-c3ccc(S(N)(=O)=O)cc3)c(-c3ccc(S(C)(=O)=O)cc3)sc2c1,1,x,23*,44*,-28,-38
O=C(N/N=C/c1cccs1)c1cccc2cc[nH]c12,33,-15,0,0,x,x
Cc1cc(NC(=O)c2cccc(C)c2[N+](=O)[O-])no1,4,16,-2,6,x,x
O=[N+]([O-])c1cccc(S(=O)(=O)/N=C(/Nc2ccccc2)c2ccccc2)c1,0,x,7,8,x,x
Fc1ccc(C2CC(c3ccco3)=NN2c2ccccc2)cc1 (stereo not given),-4,-6,32*,36*,-29,-36
Nc1c(N)c2ccccc2oc1=O,9,11,2,9,x,x
COc1ccc(CNC(=O)C(c2ccc(C)o2)N(C(=O)c2snc(C(N)=O)c2N)c2ccccc2OC)cc1 (stereo not given),2,7,-105,26*,-25,-24
Cc1cccc(C2=NN(c3ccccc3)[C@H](CO)[C@H]2c2ccccc2)c1,x,x,20,35*,-31,-34
COc1ccc(C(=O)C2CN(c3ccccc3)CC2c2ccc(Cl)cc2)cc1 (stereo not given),4,-7,14,29*,3,2
CN(C)S(=O)(=O)c1cccc(NC(=O)CCc2c[nH]c3ccccc23)c1,4,7,-1,0,x,x
CCOc1ccc(C(=O)O/N=C(\N)c2ccccn2)cc1OCC,7,20,1,12,x,x
Cc1cc(C(=O)N2CCc3c([nH]c4ccccc34)C2c2cccc(Cl)c2)nn1C (stereo not given),41,-23,1,3,x,x
SMILES,AHR activator,PolyA inh,proCasp3 act,procasp7 counter,PC3 D3A act,PC7 dual conf
O=C1Nc2ccccc2O/C1=C\c1ccccc1Br,53*,10,36*,29*,-20,-23
Cc1cccc(S(=O)(=O)Nc2ccc(-c3nc4ccc(C)cc4s3)cc2)c1,17,4,23*,43*,-27,-32
CC1CCC(C(C)C)C(OC(=O)COC(=O)c2cc(O)ccc2N)C1 (stereo not given),0,-3,41*,50*,-30,-35
CCOc1ccc(S(=O)(=O)n2cnc(C)c2)cc1,2,-3,-3,1,x,x
O=C(O)C1(O)C[C@H](O)C(O)[C@@H](O)C1 (stereo not given in full),-3,x,2,8,x,x
OC[C@@H]1[C@@H](c2ccc(F)cc2)C(c2ccccc2)=NN1c1ccccc1,x,x,30*,34*,-30,-35
Cc1cccc(-c2cc3nc(-c4ccccc4)cc(N4CCC5(CC4)OCCO5)n3n2)c1,20,-5,17,30*,-28,-34
COc1ccc(/C=C2\OC(=O)c3c(OC)cccc32)cc1OC,-1,-13,-19,89*,-27,-35
COc1ccc(-c2cc(C(F)F)n3ncc(C(=O)N4CCc5ccccc5C4)c3n2)cc1,13,-9,5,26*,-30,-36
NC(=O)c1nsc(C(=O)N(c2ccccc2)C(C(=O)NCc2ccc(F)cc2)c2ccc(O)cc2)c1N (stereo not given),2,-5,-76,157*,-30,-36
Cc1ccc(S(=O)(=O)c2cc(C#N)c(=O)[nH]c2N)cc1,-2,8,14,28*,-28,-35
NC1=NC(=Nc2ccccc2)c2ccccc21,-5,-9,0,-7,x,x
COc1cc(-n2c(=O)c3ccccc3n(Cc3cccnc3)c2=O)cc(OC)c1OC,-3,19,-7,27*,2,1
O=C(Nc1cc(S(=O)(=O)Nc2ccc(Cl)cc2)ccc1N1CCCCC1)c1ccc(F)cc1,1,11,7,-4,x,x
CC(=O)Nc1ccc(S(=O)(=O)N(C)CC(=O)OCC(=O)Nc2cc(C)on2)cc1,1,x,-2,-2,x,x
COc1ccc2c(C#CCCO)c(-c3ccc(S(C)(=O)=O)cc3)sc2c1,22,x,-2,6,x,x
Cn1c(COc2ccc(Cl)cc2Cl)nnc1SCC(=O)NCC1CCCO1 (stereo not given),0,-2,-10,-12,x,x
